High-throughput results as filed in PubChem BioAssay.
Sampled rows, rich in hits. Any-hit rate of the full collection: about 1.9%.
CHRM4 agonist – agonists of human muscarinic M4 receptor (CHRM4); CHO-K1 hM4/Gqi5, Fluo-8 calcium fluorescence; vehicle 0%, full acetylcholine response 100%; P08173; activation, % at 3 µM; 360,000 compounds, 0.14% hits;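 active = activation above the run mean over all test wells plus 3 SD, cut at about 32% in these data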;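 also: peak over basal fluorescence ratio per well then scaled between controls; 0% = DMSO wells and 100% = acetylcholine at EC100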
CHRM4 antagonist – antagonists of human muscarinic M4 receptor (CHRM4); CHO-hM4 cells, ACh EC80, Fluo-8 calcium fluorescence; P08173; 360,000 compounds, 0.73% hits; inhibition, % at 3 µM; AID 624125;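 active = inhibition above its plate's cutoff, the mean inhibition of sample wells plus 3 SD, cut at about 27% in these data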;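 also: 0% = acetylcholine EC80 with DMSO and 100% = DMSO without agonist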
M5 antag – antagonists of human muscarinic M5 receptor (CHRM5); 360,000 compounds, 0.59% hits; AID 624040; CHO-hM5 cells, Fluo-8 calcium fluorescence, ACh EC80; inhibition, % at 3 µM; P08912;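 active = inhibition above a per-plate cutoff, the mean of that plate's test compounds plus 3 SD, cut at about 27% in these data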;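 also: 0% = acetylcholine EC80 with DMSO and 100% = DMSO without agonist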
Target sequence (P08912 whole entry, looked up): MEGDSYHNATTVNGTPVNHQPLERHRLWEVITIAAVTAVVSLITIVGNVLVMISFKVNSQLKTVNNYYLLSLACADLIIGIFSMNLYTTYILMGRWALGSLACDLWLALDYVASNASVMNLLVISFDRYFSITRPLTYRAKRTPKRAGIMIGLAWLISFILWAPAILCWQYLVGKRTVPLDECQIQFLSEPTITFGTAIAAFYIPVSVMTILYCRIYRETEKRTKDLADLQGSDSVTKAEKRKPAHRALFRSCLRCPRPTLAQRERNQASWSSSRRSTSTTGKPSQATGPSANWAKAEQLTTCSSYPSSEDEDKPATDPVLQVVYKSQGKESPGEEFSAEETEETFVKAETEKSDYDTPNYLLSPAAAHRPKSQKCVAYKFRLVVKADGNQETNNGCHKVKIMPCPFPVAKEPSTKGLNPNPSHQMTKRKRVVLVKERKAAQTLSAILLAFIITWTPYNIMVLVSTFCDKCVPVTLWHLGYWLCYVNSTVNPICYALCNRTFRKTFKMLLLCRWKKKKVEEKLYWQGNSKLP
CHRM5 agonist – CHRM5 agonism in calcium assay. P08912. CHO-K1 hM5 cells, Fluo-8 calcium fluorescence; 0% DMSO wells, 100% maximal acetylcholine response. activation, % at 3 µM. 360,000 compounds, 0.19% hits;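 active = activation above the run's mean over test compounds plus 3 SD, cut at about 23% in these data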;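 also: signal is peak over basal fluorescence ratio across the kinetic read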
M4 PAM – CHRM4 positive allosteric modulation. P08173. CHO-K1 hM4/Gqi5, Fluo-8 calcium fluorescence, ACh EC20; 0% = ACh EC20, 100% = maximal ACh. activation, % at 3 µM. 360,000 compounds, 0.4% hits. AID 624126;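 active = activation above its plate's cutoff, the mean activation of sample wells plus 3 SD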
M5 PAM – potentiates acetylcholine response at human M5 receptor. CHO-K1 hM5, Fluo-8 calcium, ACh EC20 PAM; 0% = ACh EC20, 100% = ACh EC100. P08912. 360,000 compounds, 0.3% hits. activation, % at 3 µM;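 active = activation above the run cutoff, the mean activation of all test compounds plus 3 SD, cut at about 18% in these data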
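system = human M5 receptor in CHO-K1 cells | reagent = EC20 acetylcholine as agonist stimulus | compound dosing = single-point, 3 µM nominal | incubation = Fluo-8 loading 80 min at 37 °C plus 30 min room temperature | detection = Fluo-8 calcium dye fluorescence, kinetic read | benchmarks = low control EC20 acetylcholine (0%), high control EC100 acetylcholine (100%)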
Starred values were filed as active, the others as inactive.

SMILES	CHRM4 agonist	CHRM4 antagonist	M5 antag	CHRM5 agonist	M4 PAM	M5 PAM
CCOC(=O)CCCCCC(=O)Nc1ccc2c(c1)C(=O)N([C@@H](C)CO)C[C@@H](C)[C@H](CN(C)C(=O)Nc1ccccc1)OCCCC[C@H](C)O2	-0.5	-7.0	11.3	-0.6	1.7	-4.6
Cc1c(C(=O)Nc2ccc3c(c2)OCCO3)sc2nc(-c3ccccc3)cn12	30.4	33.6*	28.4*	6.3	-11.2	-24.6
CCOC(=O)N1CCC(N2CCN(c3cc(C)ccc3C)CC2)CC1	8.4	14.7	55.2*	-7.4	-20.1	-15.9
COc1ccc(NC(=O)c2cc(-c3sc(NC(=O)c4ccccc4)nc3C)n(-c3ccc(Br)cc3)n2)cc1	0.3	5.6	1.4	-0.3	0.8	3.5
O=C1/C(=C\c2ccc(Cl)c(Cl)c2)CN(C(=O)CCN2CCOCC2)C/C1=C/c1ccc(Cl)c(Cl)c1	5.7	43.4*	17.4	8.1	-7.0	-1.4
C/C(=N\Nc1nc2ccccc2s1)c1ccc(Br)s1	-0.9	2.1	9.5	-0.9	-7.7	-5.4
CN(C)CCCOC(=O)C1c2ccccc2Oc2ccccc21	1.3	94.6*	97.2*	-11.3	-16.7	-26.3
O=C(CNC(=O)N1CC(=O)Nc2ccccc21)NCCc1cccc(F)c1	0.6	-7.7	-3.9	-1.8	19.0*	6.5
Cc1cccc(C)c1C(OCCN(C)C)C1CCCCC1 (stereo unspecified)	5.3	77.0*	100.4*	-8.6	-19.7	-19.0
COc1ccc(OC)c(CN2C(=O)CCC2(C)c2nnnn2-c2c(C)cccc2C)c1 (stereo unspecified)	4.0	-3.1	-1.5	3.5	8.8	-0.1
O=C(Cn1c(Cn2c(-c3cnccn3)nc3ccccc32)nc2ccccc21)c1ccc(OC(F)(F)F)cc1	1.9	5.0	-2.2	1.3	3.8	1.3
COc1ccc(CN2C(=O)c3ccccc3C2c2nnnn2-c2c(C)cccc2C)cc1OC (stereo unspecified)	2.7	-12.8	-11.0	2.0	12.8	2.5
O=C(CN1CCC(O)CC1)N1c2ccccc2C=Cc2ccccc21	0.8	28.8*	19.4	-10.3	-21.3	-33.2
COc1ccc(C(=O)N/N=C/c2ccc(OC)c(COc3c(F)c(F)cc(F)c3F)c2)cc1	4.3	-4.4	10.5	-4.9	-7.5	1.8
CNC[C@H](Cc1ccccc1)NC[C@@H](Cc1cccc2ccccc12)NCCc1ccc(C)cc1	23.9	37.5*	1.6	-2.5	-0.9	-9.6
Cc1cc(-c2ccc(Cl)cc2)n2nc(N)nc2n1	-0.1	-0.5	-11.0	-1.9	28.1*	0.4
COc1ccc(Cl)cc1C(=O)NCC(c1ccco1)N1CCCC1 (stereo unspecified)	0.9	4.0	1.4	-7.1	-8.4	-1.7
O=C(NC1CC2CCCC(C1)N2C(=O)NCc1ccccc1)C1CC1 (stereo unspecified)	0.2	32.2*	-1.3	-5.4	-8.6	2.6
O=S(=O)(CCN1CCN(C(c2ccccc2)c2ccccc2)CC1)C(F)(F)F	1.5	47.7*	44.8*	-5.7	-15.4	-22.1
CN(CC(=O)Nc1ccc(Cl)c(C(F)(F)F)c1)C(=O)CCCNC(=O)c1ccc(Cl)cc1	6.7	-12.6	12.7	1.8	10.3	-9.4
CCN(CC)c1ccc2cc(C=O)c(=O)oc2c1	18.4	9.7	4.6	29.3*	-1.5	-19.1
Cc1c(CC(=O)NCCCC(=O)O)c(=O)oc2cc3oc4c(c3cc12)CCCC4	0.3	8.3	8.6	-2.7	-1.7	-0.6
O=C(OCCOc1ccccc1)c1cc(S(=O)(=O)N2CCOCC2)c(Cl)cc1Cl	1.2	-6.6	-4.3	0.7	5.6	-1.1
COc1ccc(OCC(=O)N/N=C/c2ccc(N(C)C)cc2)cc1	1.0	-2.6	20.5	-2.4	21.6*	-4.2
CCN1CCN(CC(=O)Nc2ccc3c(c2)OCCO3)C(=O)C1=O	-0.2	-12.4	-4.4	0.7	30.6*	-4.5
SMILES	CHRM4 agonist	CHRM4 antagonist	M5 antag	CHRM5 agonist	M4 PAM	M5 PAM
CC(=O)Nc1cc(NC(C)=O)cc(C(=O)NCC2(N3CCOCC3)CCCCC2)c1	3.0	-1.2	2.0	3.9	5.9	-0.3
CCCCNC(=O)COCc1cc(-c2ccc3c(c2)OCO3)on1	6.3	-4.9	8.3	-1.3	15.2*	-5.9
O=C(O)COCC(=O)N1CCN(C(c2ccccc2)c2ccccc2)CC1	15.7	40.8*	40.0*	-16.4	-50.4	-31.2
CSc1ccc(CN2CCC(Oc3cccc(C(=O)N4CCCC4)c3)CC2)cc1	5.1	55.4*	68.7*	-7.3	-16.1	-17.5
CCCCNc1c(-c2ccc(OC)c(SC(C)CC)c2)nc2cnccn12 (stereo unspecified)	4.9	-1.2	20.6	-6.4	-3.2	-21.4
CC(=O)Nc1ccc(-c2csc(-c3cccnc3)n2)cc1	1.1	-1.6	10.3	1.1	-0.3	1.6
CC1(C(=O)Nc2ccc3c(c2)OCCO3)CCC(=O)N1C1CCN(Cc2ccccc2)CC1 (stereo unspecified)	-0.2	5.0	-2.2	-1.4	-3.0	0.7
S=C1NCCN1CC1CCN(CCC23CC4CC(CC(C4)C2)C3)CC1	2.7	57.9*	10.9	-3.0	-15.0	-15.9
CC1(C)OC(=O)C2=C(C[C@@H](C3CCCCC3)O[C@H]2c2ccc(Cl)cc2)O1	-1.2	2.8	9.0	2.4	-1.1	2.1
CC(=O)c1c(C)[nH]c(C(=O)O)c1C	0.6	-0.7	2.4	-6.6	-6.5	-4.5
CN(CCCC1CCCC1)C(=O)c1cc(COc2ccc(F)cc2F)on1	1.4	-3.0	6.9	-3.7	-6.6	-9.1
CSc1ccccc1NC(=O)CSCc1ccc(C)cc1	-2.2	6.3	3.9	-2.8	-0.2	3.2
CCCCCCn1c2c(c(=N)c3c1CCC3)CCC2	2.4	10.4	8.3	-4.0	9.2	-1.1
Cn1ccnc1CN1CCCCC1C(=O)Nc1ccc(Oc2cccnc2)cc1 (stereo unspecified)	0.7	-3.1	-3.5	-6.4	-4.4	1.4
OC(c1ccccc1)(c1ccccc1)C1CCN(CCCOc2cccc(OC(F)(F)F)c2)CC1	17.5	32.1*	5.4	-0.3	-12.8	-15.9
O=C(CNC(=O)c1ccccc1F)N/N=C/c1cn[nH]c1-c1ccccc1	2.6	17.2	28.9*	-9.3	-12.2	-20.6
CCOc1ccc(NS(=O)(=O)c2ccc(C(=O)N3CC(C)OC(C)C3)cc2)cc1 (stereo unspecified)	66.4*	2.7	4.8	57.1*	-6.4	-16.8
O=c1cc(C(O)C[N+](=O)[O-])occ1OCc1ccccc1 (stereo unspecified)	0.6	-8.2	2.7	-0.3	3.8	-5.7
